Source: publication PMC9064382 (RSC Advances, 2019)

How the values were obtained:
hOATP1B3 [1] = target: T1, hOATP1B3 (Homo sapiens, UniProt Q9NPD5); experiment: Uptake of aconitum alkaloids in hOATP1B3-transfected HEK293 cells vs mock; format: in vitro ADME; settings: 10 μm, 2 min, HEK293-hOATP1B3 vs mock
T1 sequence (Q9NPD5 1-702): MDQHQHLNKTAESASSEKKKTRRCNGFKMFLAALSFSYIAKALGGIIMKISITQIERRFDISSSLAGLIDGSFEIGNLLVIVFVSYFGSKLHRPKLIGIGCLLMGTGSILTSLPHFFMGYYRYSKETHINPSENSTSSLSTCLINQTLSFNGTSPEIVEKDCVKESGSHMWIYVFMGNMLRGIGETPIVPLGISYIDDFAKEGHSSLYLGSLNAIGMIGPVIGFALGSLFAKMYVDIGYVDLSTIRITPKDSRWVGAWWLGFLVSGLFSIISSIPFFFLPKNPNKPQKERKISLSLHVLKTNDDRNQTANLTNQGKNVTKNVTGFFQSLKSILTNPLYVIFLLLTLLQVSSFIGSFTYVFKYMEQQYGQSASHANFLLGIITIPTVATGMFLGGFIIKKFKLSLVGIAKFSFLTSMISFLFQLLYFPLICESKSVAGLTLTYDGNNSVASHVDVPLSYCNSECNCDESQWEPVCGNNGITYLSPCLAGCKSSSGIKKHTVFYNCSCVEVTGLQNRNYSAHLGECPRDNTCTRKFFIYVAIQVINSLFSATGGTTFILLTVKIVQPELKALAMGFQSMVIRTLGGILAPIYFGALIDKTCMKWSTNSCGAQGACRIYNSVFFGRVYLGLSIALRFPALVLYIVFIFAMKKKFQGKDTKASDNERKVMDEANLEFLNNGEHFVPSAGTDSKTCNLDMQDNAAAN

hOATP1B1 [2] = target: T2, hOATP1B1 (Homo sapiens, UniProt Q9Y6L6); experiment: Uptake of aconitum alkaloids in hOATP1B1-transfected HEK293 cells vs mock; format: in vitro ADME; settings: 10 μm, 2 min
T2 sequence (Q9Y6L6 1-691): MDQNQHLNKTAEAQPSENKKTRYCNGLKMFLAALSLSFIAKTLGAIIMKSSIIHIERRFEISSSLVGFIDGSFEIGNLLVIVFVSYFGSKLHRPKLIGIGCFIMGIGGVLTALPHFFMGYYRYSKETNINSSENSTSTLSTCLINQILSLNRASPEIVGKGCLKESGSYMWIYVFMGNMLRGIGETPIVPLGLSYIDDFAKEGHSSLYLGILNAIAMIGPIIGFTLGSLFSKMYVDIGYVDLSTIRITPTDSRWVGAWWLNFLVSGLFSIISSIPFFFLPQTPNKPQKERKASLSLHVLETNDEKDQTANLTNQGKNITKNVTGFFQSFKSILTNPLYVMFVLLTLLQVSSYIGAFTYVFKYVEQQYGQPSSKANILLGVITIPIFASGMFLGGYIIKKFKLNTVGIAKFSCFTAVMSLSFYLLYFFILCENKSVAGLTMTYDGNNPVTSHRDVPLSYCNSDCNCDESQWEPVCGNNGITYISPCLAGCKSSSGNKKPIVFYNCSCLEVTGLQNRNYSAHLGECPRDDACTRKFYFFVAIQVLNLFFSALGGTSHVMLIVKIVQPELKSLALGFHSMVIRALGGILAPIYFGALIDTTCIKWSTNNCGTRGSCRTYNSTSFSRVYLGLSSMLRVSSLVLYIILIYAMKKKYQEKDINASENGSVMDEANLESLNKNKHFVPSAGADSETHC
Method in brief: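 HEK293-hOATP1B1 and mock cells were grown in DMEM with 10% FBS, seeded at 2 × 10^5/well and cultured 48 h. They were rinsed, preincubated 10 min at 37 °C in DPBS pH 7.4, then exposed to the alkaloid for 2 min at 37 °C. After three ice-cold DPBS rinses and methanol lysis, supernatants were measured by UPLC-MS/MS (positive MRM, sinomenine internal standard). Results were normalised to BCA protein; n = 3, t-test versus mock.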

hOCT1 = target: T3, hOCT1 (Homo sapiens, UniProt O15245); experiment: Uptake of aconitum alkaloids in hOCT1-transfected cells vs mock; format: in vitro ADME; settings: 10 μm, 5 min
T3 sequence (O15245 1-554): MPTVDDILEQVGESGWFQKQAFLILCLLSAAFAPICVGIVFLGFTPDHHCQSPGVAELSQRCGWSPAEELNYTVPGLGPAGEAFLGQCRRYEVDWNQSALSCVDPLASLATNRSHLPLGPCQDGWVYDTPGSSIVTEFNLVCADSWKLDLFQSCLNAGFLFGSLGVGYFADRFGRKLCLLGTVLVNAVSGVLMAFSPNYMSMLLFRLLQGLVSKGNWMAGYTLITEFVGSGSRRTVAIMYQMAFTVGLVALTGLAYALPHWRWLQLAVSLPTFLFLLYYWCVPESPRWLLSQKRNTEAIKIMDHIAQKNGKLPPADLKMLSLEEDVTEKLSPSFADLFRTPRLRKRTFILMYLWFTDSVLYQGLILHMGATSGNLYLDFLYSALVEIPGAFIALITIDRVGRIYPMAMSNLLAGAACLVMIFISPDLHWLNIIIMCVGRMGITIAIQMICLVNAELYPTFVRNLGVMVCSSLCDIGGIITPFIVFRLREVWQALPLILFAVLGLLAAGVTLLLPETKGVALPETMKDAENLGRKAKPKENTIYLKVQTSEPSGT

hOCT2 = target: T4, hOCT2 (Homo sapiens, UniProt O15244); experiment: Inhibition of 14C-TEA uptake in hOCT2-transfected cells by liquorice ingredients; format: in vitro ADME; settings: for inhibitory rate on hOCT2: 100 μm, 5 μmol L^−1 14C-TEA, 5 min
T4 sequence (O15244 1-555): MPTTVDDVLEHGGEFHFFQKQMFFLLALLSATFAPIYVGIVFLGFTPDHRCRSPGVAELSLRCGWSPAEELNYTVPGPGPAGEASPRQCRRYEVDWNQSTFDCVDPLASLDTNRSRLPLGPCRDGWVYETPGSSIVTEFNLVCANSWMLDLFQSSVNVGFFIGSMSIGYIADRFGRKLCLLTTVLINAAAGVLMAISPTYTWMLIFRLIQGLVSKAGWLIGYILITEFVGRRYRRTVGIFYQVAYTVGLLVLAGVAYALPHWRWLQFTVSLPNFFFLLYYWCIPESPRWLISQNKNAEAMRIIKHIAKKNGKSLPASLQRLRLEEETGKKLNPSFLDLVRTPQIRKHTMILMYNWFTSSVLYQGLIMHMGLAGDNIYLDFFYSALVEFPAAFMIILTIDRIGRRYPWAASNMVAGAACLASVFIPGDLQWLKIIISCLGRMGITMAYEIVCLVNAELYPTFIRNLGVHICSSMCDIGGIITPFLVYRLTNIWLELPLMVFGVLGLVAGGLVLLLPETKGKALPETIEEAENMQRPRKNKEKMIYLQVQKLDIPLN

hOAT3 = target: T5, hOAT3 (Homo sapiens, UniProt Q8TCC7); experiment: Inhibition of 3H-ES uptake in hOAT3-transfected cells by liquorice ingredients; format: in vitro ADME
T5 sequence (Q8TCC7 1-542): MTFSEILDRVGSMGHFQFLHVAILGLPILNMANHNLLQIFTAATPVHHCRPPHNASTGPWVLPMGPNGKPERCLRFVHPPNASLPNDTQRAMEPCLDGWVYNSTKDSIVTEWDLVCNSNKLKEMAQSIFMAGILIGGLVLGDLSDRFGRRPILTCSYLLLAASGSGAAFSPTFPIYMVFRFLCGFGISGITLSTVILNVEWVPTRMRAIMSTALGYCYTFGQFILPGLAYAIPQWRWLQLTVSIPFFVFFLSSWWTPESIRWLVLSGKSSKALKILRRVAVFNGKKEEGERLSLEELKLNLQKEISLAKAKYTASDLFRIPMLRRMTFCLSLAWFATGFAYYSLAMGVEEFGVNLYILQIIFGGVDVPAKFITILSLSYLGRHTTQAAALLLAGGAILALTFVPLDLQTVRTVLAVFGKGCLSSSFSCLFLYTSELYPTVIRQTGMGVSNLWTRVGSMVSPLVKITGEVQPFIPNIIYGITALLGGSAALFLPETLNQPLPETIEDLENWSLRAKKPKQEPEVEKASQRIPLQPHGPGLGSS
Method in brief: (§1)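 Transfected and mock cells were incubated 2 min at 37 °C with 200 nmol L−1 3H-ES plus test compound. The screen used a single 100 μmol L−1 concentration with reference inhibitors as positive controls, giving an inhibition rate (n = 3, mean ± sd). […] DMSO was <0.2%. Cells were stopped with cold DPBS, rinsed three times, lysed in 0.1 mol L−1 NaOH and counted by scintillation (dpm).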

hOATP2B1 = target: T6, hOATP2B1 (Homo sapiens, UniProt O94956); format: in vitro ADME; settings: for inhibition of hOATP2B1: screening at 100 μm
T6 sequence (O94956 1-709): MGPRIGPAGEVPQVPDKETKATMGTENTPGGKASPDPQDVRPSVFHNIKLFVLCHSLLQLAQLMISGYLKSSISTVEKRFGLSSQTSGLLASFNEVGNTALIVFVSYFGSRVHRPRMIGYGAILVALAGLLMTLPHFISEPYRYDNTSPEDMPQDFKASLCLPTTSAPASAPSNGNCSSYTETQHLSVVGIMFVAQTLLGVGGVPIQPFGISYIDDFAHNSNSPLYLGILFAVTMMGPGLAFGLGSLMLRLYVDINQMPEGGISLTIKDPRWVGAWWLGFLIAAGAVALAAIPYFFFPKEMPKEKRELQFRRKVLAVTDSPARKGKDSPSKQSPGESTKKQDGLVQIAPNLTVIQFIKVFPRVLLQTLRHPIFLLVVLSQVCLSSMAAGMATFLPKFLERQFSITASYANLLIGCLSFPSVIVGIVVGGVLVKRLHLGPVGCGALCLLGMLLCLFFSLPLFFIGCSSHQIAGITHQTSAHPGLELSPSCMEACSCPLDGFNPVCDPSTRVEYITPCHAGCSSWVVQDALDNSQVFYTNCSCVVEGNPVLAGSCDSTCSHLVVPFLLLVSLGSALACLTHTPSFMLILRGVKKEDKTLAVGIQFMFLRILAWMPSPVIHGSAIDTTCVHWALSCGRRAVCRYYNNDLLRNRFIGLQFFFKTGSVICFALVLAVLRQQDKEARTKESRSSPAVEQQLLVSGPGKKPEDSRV
Method in brief: as §1

[3] = format: in vivo, Sprague-Dawley (SD) rats; settings: pretreatment with the named substance, rats
hOATP1B1 [4] = target: T2, hOATP1B1; format: in vitro ADME; settings: screening at 100 μm
hOATP1B3 [5] = target: T1, hOATP1B3; format: in vitro ADME; settings: screening at 100 μm

COC[C@]12CN(C)[C@@H]3[C@@H]4[C@H](OC)[C@H]1[C@@]3([C@@H](OC)C[C@H]2O)[C@@H]1C[C@@]2(O)[C@H](OC(=O)c3ccccc3)[C@@H]1[C@]4(OC(C)=O)[C@@H](O)[C@@H]2OC [mesaconitine]
concentration in hOATP1B3-transfected cells, fold of HEK293 mock cells (hOATP1B3 [1]): ~3.4 fold | concentration in hOATP1B1-transfected cells, fold of HEK293 mock cells (hOATP1B1 [2]): approximately 2.7 fold | concentration in HEK293–hOCT1, fold higher than control (hOCT1): roughly 1.9 fold

O=C(/C=C/c1ccc(O)cc1)c1ccc(O)cc1O [isoliquiritigenin]
IC50 (hOCT2): 31.4 µM | IC50 (hOAT3): 2.18 µM

CCN1C[C@]2(COC)[C@H](O)C[C@H](OC)[C@@]34[C@@H]5C[C@@]6(O)[C@H](OC(=O)c7ccccc7)[C@@H]5[C@@](O)([C@@H]([C@H](OC)[C@H]23)[C@@H]14)[C@@H](O)[C@@H]6OC [benzoylaconitine]
concentration in HEK293–hOCT1, fold higher than control (hOCT1): ~2.3 fold

COC[C@@]12CC[C@H](OC)[C@]34C(C([C@H](OC)[C@H]13)[C@]1(OC(C)=O)[C@H]3[C@@H](OC(=O)c5ccccc5)[C@](O)(C[C@H]34)[C@@H](OC)[C@@H]1O)N(C)C2 [hypaconitine]
concentration in HEK293–hOCT1, fold higher than control (hOCT1): ~3.3 fold

CC1(C)[C@@H](O)CC[C@]2(C)[C@H]3C(=O)C=C4[C@@H]5C[C@@](C)(C(=O)O)CC[C@]5(C)CC[C@@]4(C)[C@]3(C)CC[C@@H]12 [glycyrrhetinic acid]
IC50 (hOATP2B1): 1.07 µM | inhibition of hOATP2B1 (hOATP2B1): strong inhibitors | IC50 (hOCT2): 7.41 µM | inhibitory rate on hOCT2 (hOCT2): 80.17% | IC50 (hOAT3): 1.83 µM

COC[C@@]12CC[C@H](OC)[C@]34C([C@H]([C@H](OC)[C@H]13)[C@]1(O)[C@H]3[C@@H](OC(=O)c5ccccc5)[C@](O)(C[C@H]34)[C@@H](OC)[C@@H]1O)N(C)C2 [benzoylhypaconitine]
concentration in HEK293–hOCT1, fold higher than control (hOCT1): ~3.7 fold

COC[C@]12CN(C)C3[C@@H]4[C@H](OC)[C@H]1[C@@]3([C@@H](OC)C[C@H]2O)[C@@H]1C[C@@]2(O)[C@H](OC(=O)c3ccccc3)[C@@H]1[C@]4(O)[C@@H](O)[C@@H]2OC [benzoylmesaconitine]
concentration in HEK293–hOCT1, fold higher than control (hOCT1): ~2.2 fold

C=C[C@H]1C[N@@]2CC[C@H]1C[C@@H]2[C@@H](O)c1ccnc2ccc(OC)cc12 [quinidine, reference compound]
Tmax of aconitine in the liver [3]: postponed

O=C(/C=C/c1ccc(O[C@@H]2O[C@H](CO)[C@@H](O)[C@H](O)[C@H]2O)cc1)c1ccc(O)cc1O [isoliquiritin]
inhibition of hOATP2B1 (hOATP2B1): strong inhibitors | inhibition of hOATP1B1 (hOATP1B1 [4]): strong inhibitors | inhibition of hOATP1B3 (hOATP1B3 [5]): strong inhibitors | inhibitory rate on hOCT2 (hOCT2): 71.9%
